Calls of active or inactive are those of the source. The calls are words filed in the database; no cut-off is given here.
Columns and labels:
Format in all cases: cell-based
Conditions in all cases: HepG2
[1] = target: T1, Retinoic acid receptor RXR-alpha (Homo sapiens) (UniProt P19793); test: Increase in transcriptional activity of RXRalpha ligand binding domain expressed in human Hep G2 cells co-transfected with Gal4-DBD by luciferase reporter gene assay
T1 sequence (whole entry): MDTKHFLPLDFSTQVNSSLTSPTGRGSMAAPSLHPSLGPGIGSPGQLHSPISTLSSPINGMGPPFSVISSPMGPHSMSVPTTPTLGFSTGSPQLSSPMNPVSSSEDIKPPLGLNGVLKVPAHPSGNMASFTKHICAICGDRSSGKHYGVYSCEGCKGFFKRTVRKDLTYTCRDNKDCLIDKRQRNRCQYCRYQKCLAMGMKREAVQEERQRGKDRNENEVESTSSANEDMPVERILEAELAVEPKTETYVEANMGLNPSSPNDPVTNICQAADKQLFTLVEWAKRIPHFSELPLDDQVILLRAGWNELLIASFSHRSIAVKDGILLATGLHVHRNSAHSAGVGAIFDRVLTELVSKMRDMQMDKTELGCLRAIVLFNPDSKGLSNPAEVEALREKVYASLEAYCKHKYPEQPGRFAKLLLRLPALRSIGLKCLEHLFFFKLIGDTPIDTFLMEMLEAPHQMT
In short: (§1)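 HepG2 cells transfected for 4 h by calcium phosphate coprecipitation with 100 ng pGal4UAS-luciferase, 50 ng Gal4-LBD receptor vector and 300 ng CMV-β-galactosidase plasmid for normalization. Cells were washed in PBS, then refed with serum-free DMEM/F-12 containing penicillin/streptomycin and compound or 0.1% ethanol vehicle for 20 h. Luciferase read-out was normalized to β-galactosidase. Experiments were repeated at least three times.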

[2] = target: T2, Bile acid receptor (Homo sapiens) (UniProt Q96RI1); test: Increase in transcriptional activity of FXR ligand binding domain expressed in human Hep G2 cells co-transfected with Gal4-DBD by luciferase reporter gene assay; in short: as §1
T2 sequence (whole entry): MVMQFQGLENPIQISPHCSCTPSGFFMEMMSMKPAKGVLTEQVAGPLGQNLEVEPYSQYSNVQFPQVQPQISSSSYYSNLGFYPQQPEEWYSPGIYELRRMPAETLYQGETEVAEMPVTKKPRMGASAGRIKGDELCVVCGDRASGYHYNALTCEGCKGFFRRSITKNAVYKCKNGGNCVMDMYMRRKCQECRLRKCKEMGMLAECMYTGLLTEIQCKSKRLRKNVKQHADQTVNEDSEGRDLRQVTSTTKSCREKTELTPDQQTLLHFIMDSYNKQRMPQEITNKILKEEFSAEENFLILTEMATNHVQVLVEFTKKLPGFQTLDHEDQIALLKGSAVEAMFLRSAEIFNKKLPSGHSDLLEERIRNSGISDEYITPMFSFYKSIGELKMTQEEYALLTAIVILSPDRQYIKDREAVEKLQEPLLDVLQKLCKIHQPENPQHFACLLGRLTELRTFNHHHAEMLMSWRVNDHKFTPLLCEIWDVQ

[3] = target: T3, Hepatocyte nuclear factor 4-alpha (Homo sapiens) (UniProt P41235); test: Increase in transcriptional activity of HNF-4alpha ligand binding domain expressed in human Hep G2 cells co-transfected with Gal4-DBD by luciferase reporter gene assay; in short: as §1
T3 sequence (whole entry): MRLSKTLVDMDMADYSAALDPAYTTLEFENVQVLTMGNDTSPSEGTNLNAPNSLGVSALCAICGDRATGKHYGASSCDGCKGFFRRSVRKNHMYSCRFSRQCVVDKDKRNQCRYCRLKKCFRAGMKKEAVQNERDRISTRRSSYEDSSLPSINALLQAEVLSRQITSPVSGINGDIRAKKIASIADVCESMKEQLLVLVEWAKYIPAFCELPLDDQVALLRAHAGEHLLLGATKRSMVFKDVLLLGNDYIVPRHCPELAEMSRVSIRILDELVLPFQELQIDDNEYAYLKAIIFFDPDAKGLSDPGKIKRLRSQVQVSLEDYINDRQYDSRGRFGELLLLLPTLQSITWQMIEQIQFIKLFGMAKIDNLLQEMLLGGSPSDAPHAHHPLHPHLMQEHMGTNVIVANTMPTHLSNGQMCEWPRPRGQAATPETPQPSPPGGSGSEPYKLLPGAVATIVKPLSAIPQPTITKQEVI

[4] = target: T4, Peroxisome proliferator-activated receptor alpha (Homo sapiens) (UniProt Q07869); test: Agonist activity at human PPARalpha ligand binding domain expressed in human Hep G2 cells co-transfected with Gal4-DBD by luciferase reporter gene assay relative to Wy 14,643
T4 sequence (whole entry): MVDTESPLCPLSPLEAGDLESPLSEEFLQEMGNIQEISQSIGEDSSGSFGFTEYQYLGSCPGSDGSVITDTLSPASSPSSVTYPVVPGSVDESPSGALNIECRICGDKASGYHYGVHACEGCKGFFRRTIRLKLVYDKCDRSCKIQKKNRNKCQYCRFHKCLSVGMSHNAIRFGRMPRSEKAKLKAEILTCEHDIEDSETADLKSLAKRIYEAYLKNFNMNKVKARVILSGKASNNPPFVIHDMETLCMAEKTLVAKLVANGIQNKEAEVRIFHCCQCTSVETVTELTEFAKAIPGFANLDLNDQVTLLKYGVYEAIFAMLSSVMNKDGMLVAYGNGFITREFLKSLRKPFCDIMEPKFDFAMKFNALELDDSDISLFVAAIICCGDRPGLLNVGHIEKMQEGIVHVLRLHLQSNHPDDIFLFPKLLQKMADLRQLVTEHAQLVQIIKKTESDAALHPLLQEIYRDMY
In short: (§2)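 HepG2 cells received the Gal4-receptor LBD construct (50 ng), pGal4UAS-luciferase (100 ng) and pCMVβ (300 ng) by calcium phosphate coprecipitation for 4 h. They were then treated in serum-free DMEM/F-12 with ligand or 0.1% ethanol for 20 h. Luciferase was normalized to β-galactosidase, and efficacy was expressed as percent of the Wy 14,643 maximum (100%). Values are mean ± SEM of 3–5 experiments in triplicate.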

[5] = target: T5, Peroxisome proliferator-activated receptor alpha (Mus musculus) (UniProt P23204); test: Agonist activity at mouse PPARalpha ligand binding domain expressed in human Hep G2 cells co-transfected with Gal4-DBD by luciferase reporter gene assay relative to Wy 14,643; in short: as §2
T5 sequence (whole entry): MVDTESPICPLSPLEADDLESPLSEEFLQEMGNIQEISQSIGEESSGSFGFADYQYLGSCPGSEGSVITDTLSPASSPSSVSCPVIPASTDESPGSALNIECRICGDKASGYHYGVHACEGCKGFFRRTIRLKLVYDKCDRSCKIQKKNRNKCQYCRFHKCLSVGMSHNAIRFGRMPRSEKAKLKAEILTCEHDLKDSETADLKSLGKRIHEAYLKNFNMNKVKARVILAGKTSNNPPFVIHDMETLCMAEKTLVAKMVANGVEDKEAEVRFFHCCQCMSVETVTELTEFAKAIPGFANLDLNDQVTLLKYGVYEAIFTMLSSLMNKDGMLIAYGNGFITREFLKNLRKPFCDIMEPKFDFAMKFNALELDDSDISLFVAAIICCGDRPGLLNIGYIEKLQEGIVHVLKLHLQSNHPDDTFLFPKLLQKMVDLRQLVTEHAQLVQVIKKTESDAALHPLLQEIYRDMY

O=C(O)[C@@H](Cc1ccccc1)Oc1ccc(-c2ccccc2)cc1
Activity [1]: inactive | Activity [2]: inactive | Activity [3]: inactive | Activity [4]: inactive | Activity [5]: inactive

O=C(O)[C@H](Cc1ccccc1)Oc1ccc(-c2ccccc2)cc1
Activity [1]: inactive | Activity [2]: inactive | Activity [3]: inactive | Efficacy [4]: 100% | Efficacy [5]: 120%
